pPAFAH inh = inhibitors of human plasma PAF acetylhydrolase (pPAFAH); Q13093; recombinant pPAFAH, FP-rhodamine probe fluorescence polarization; inhibition, % at 3.39 µM; 330,000 tested, 1.5% active; AID 463082;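 active means inhibition above the mean inhibition across the screen plus 3 SD, cut at about 25% in these data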;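 further: inhibitors block binding of the rhodamine activity-based probe so polarization drops; 0% = enzyme with DMSO and 100% = wells lacking pPAFAH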
Apaf1 inhib = blocks human Apaf-1 apoptosome activity. AID 489030. 330,000 tested, 0.71% active. O14727. reconstituted apoptosome caspase-3 activity, DEVD-Rh110 fluorescence. inhibition, % at 20 µM; active means inhibition of at least 40% at 20 µM;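 further: plate controls were DMSO wells for no effect and DEVD-CHO caspase inhibitor wells for full effect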
Target sequence (O14727 whole entry, looked up): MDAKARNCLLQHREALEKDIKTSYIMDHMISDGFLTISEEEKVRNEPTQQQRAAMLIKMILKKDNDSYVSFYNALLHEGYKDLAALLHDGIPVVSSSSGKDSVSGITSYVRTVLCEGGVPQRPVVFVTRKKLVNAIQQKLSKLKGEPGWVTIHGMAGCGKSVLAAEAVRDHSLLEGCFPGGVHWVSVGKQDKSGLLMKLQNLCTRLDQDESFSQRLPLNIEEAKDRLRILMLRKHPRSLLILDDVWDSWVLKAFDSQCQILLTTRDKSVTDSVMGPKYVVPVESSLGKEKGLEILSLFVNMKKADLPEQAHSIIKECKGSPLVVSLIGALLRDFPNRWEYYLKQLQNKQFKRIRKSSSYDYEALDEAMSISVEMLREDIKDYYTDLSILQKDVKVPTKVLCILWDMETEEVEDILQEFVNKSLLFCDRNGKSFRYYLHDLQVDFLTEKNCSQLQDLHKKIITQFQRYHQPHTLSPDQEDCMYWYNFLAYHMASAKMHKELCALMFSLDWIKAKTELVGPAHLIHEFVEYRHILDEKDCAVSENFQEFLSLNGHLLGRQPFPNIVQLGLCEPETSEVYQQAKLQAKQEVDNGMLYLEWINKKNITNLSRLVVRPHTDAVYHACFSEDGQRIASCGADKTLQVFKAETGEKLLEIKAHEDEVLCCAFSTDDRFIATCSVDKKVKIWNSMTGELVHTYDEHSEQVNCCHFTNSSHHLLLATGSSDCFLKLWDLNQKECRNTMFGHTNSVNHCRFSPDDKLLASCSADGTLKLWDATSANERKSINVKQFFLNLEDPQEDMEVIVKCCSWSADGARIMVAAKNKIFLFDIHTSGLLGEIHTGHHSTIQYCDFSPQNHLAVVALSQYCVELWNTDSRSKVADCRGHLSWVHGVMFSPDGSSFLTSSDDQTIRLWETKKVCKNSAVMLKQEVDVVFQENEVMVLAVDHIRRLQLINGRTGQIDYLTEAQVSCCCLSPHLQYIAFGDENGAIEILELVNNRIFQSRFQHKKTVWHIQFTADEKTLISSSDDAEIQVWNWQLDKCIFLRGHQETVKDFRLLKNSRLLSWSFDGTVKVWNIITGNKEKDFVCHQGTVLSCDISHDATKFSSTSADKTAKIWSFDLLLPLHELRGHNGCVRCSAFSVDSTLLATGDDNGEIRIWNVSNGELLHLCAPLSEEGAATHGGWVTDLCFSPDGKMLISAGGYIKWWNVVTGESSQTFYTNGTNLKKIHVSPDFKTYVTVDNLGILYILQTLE
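Material: cell-free apoptosome with Apaf-1, procaspase-3 and caspase-9; Buffer or medium: Hepes pH 7.5 with detergent and BSA; Reagent: cytochrome c trigger plus (Z-DEVD)2-Rh110 caspase-3 substrate; Times: compound with Apaf-1, dATP, procaspase-3 30 min, then 50 min reaction, room temperature; Technique: Rh110 fluorescence intensity.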
PREPL inh = human PREPL enzyme inhibition | recombinant PREPL, fluorescence polarization activity-based probe | inhibition, % at 5.96 µM | 320,000 tested, 0.68% active; in the data active means inhibition above about 43%;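 further: 0% = enzyme with DMSO and 100% = wells lacking enzyme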
PAFAH1B2 inh = blocks human PAF acetylhydrolase 1b catalytic subunit 2. recombinant PAFAH1B2, FP-rhodamine activity probe, fluorescence polarization. inhibition, % at 3.39 µM. 340,000 tested, 1.2% active. AID 492953;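 active means inhibition above the mean of all tested compounds plus 3 SD, cut at about 24% in these data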;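 further: 0% = enzyme with DMSO and 100% = wells lacking PAFAH1B2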
PAFAH1B3 FP inh = inhibitors of human PAFAH1B3; Q15102; recombinant PAFAH1B3, FP-rhodamine probe, fluorescence polarization; inhibition, % at 3.39 µM; 340,000 tested, 0.28% active; AID 492972;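 active means inhibition above the screen-wide average of all tested compounds plus 3 SD, cut at about 25% in these data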;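 further: 0% = enzyme with DMSO only and 100% = wells lacking PAFAH1B3 protein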
PAFAH2 inh = inhibitors of human PAFAH2. inhibition, % at 3.39 µM. recombinant PAFAH2, FP-rhodamine activity probe, fluorescence polarization. 340,000 tested, 0.99% active. Q99487;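 active means inhibition above the mean over all tested compounds plus 3 SD, cut at about 30% in these data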;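 further: inhibitors block probe labeling of enzyme so polarization drops; 0% = enzyme with DMSO and 100% = wells lacking PAFAH2 protein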
Numbers without * were called inactive; · = not tested or not shown. Sampled rows, rich in hits. Any-hit rate of the full collection: about 3.5%.

SMILES | pPAFAH inh | Apaf1 inhib | PREPL inh | PAFAH1B2 inh | PAFAH1B3 FP inh | PAFAH2 inh
Nc1ccccc1CNc1nc(NCCO)nc2c1ncn2CCN1CCOCC1 | -2 | 1 | 10 | 5 | 14 | -8
Cc1nnc2ccc(-c3ccc(NS(=O)(=O)c4ccc(Cl)s4)cc3)nn12 | 26* | 13 | 13 | -2 | 3 | -1
COc1cc(C#Cc2c(-c3cncn3C)n(C)c3ccc(-c4cnc(OC)nc4)cc23)cc(OC)c1 | 15 | 42* | 39 | 4 | 9 | 4
Cc1ccc(S(=O)(=O)N2CCOCC2)cc1NC(=O)COC(=O)c1cccnc1Cl | 9 | -15 | 3 | 5 | -1 | 16
CCCCn1c(C23CC4CC(CC(C4)C2)C3)n[nH]c1=S | 2 | 1 | 14 | 29* | -1 | 4
COC(=O)CNC(=O)COC(=O)/C=C/c1ccc(F)cc1 | 3 | 3 | -3 | -2 | 0 | -2
O=C(COC(=O)c1cc(S(=O)(=O)N2CCOCC2)ccc1Cl)Nc1ccccc1Cl | · | 14 | · | -4 | 8 | 6
COc1ccccc1NS(=O)(=O)c1cccc(C(=O)N2CCN(C/C=C/c3ccccc3)CC2)c1 | 11 | 46* | 36 | 10 | 8 | 5
NC(=S)N/N=C/c1ccccc1O | -3 | -9 | -5 | 3 | 3 | 1
CC(C)C(=O)Nc1ccc(N2CCOCC2)c(S(=O)(=O)Nc2ccccc2Cl)c1 | 11 | -1 | 10 | 3 | 3 | 11
CC(=O)c1c(C)[nH]c(C(=O)Nc2ccc(Cl)c(S(=O)(=O)N(C)C)c2)c1C | -3 | 3 | 10 | 5 | 11 | -10
CCOC(=O)CN1C(=O)S/C(=C\c2ccc(-c3ccc(C(=O)O)c(Cl)c3)o2)C1=O | 10 | 2 | -7 | -5 | 4 | -3
CC1CCN(c2ccc(C(=O)O)cc2NS(=O)(=O)c2ccc(Br)cc2)CC1 | 3 | 15 | 1 | 28* | 7 | 10
COc1ccc(CCNC(=O)c2ccc(NS(=O)(=O)c3c(C)noc3C)cc2)cc1OC | 3 | 0 | -7 | 0 | 0 | 1
Cn1c(NCCN2CCOCC2)nc2c1c(=O)n(Cc1cccc(Cl)c1)c(=O)n2C | 5 | -11 | 24 | 28* | -1 | 3
CC(NC(=O)c1ccc([N+](=O)[O-])o1)C12CC3CC(CC(C3)C1)C2 (centres undefined) | 0 | 16 | -7 | 39* | 11 | 16
O=C(COC(=O)c1cccc(Br)c1)NC(=O)NC1CCCC1 | · | 22 | · | 2 | 8 | 1
O=S(=O)(Nc1ccncc1)c1cc(Cl)c(Cl)cc1Cl | 1 | 6 | -10 | 2 | 3 | 4
O=C(CSc1ccccc1)NCC1(N2CCCCC2)CCCCC1 | 34* | 6 | 25 | -2 | 5 | 0
COc1ccc(S(=O)(=O)Oc2cccc(/C=N/N=C3/NC(=O)C(CC(=O)O)S3)c2)cc1 (centres undefined) | 6 | 9 | -2 | 28* | 10 | 5
COc1ccc(OC)c(NC(=O)CN2CCC(C(=O)c3ccc(C)cc3)CC2)c1 | 29* | 19 | 18 | 0 | 7 | -7
S=C(NCc1ccc(Cl)cc1Cl)Nc1ccccc1 | 33* | 7 | -1 | 6 | -4 | 1
Cc1ccc(-n2c(C)cc(-c3csc(N)n3)c2C)cc1 | 25* | -14 | 27 | -2 | 1 | 3
COc1cc(C(=O)N2CCN(c3ccccc3O)CC2)ccc1OCC(=O)N1CCOCC1 | 6 | -13 | 20 | 8 | -1 | 2
CCC1CCC(C(=O)NNC(=O)c2cc(-c3ccco3)[nH]n2)CC1 (centres undefined) | 31* | 28 | 9 | 2 | 2 | 7
CNC[C@H](Cc1ccccc1)NC[C@@H](Cc1cccc2ccccc12)NCCc1ccc(C)cc1 | 2 | 48* | 17 | 5 | 8 | 4
CC1(C)CC2CC(C)(CN2C(=O)COC(=O)c2cc(Cl)cc(Cl)c2N)C1 (centres undefined) | -3 | 15 | -2 | 9 | 10 | -4
CCOc1ccc(CCNC(=O)Cc2ccc(NC3=NC4CS(=O)(=O)CC4S3)cc2)cc1 (centres undefined) | -5 | 1 | 12 | 3 | -6 | -8
N#CC1=C(N)C(C#N)(C#N)[C@H](c2ccoc2)[C@H]2CN(Cc3ccccc3)CC=C12 | 19 | 59* | 52* | 11 | 10 | 12
Nc1ncc(Br)cc1S(=O)(=O)Nc1ccccc1F | 8 | -3 | 6 | 1 | 10 | 4

Screening results as filed in PubChem BioAssay.
